Screening results from PubChem.
Platelet DG rel – inhibitors of platelet dense granule secretion, primary screen, cell-based, MLPCN, human platelets; human platelet-rich plasma, SFLLRN dense granule ATP release, luminescence; inhibition, %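 (compounds screened at 7.5 µM in platelet-rich plasma)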; actives 0.22% (n = 300,000); AID 1663, 2009;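 active means mean replicate score, as percent of positive control, at or above 50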
STAT3 blocker – IL-6 driven STAT3 reporter inhibitors, primary screen, U3A cells, luciferase, luminescence, MLSCN library; IL-6 STAT3-luciferase reporter; host cell line lacks STAT1; inhibition, % at 5.5 µM; actives 0.89% (n = 190,000);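 active means inhibition above the mean inhibition across all screened compounds plus 3 SD, cut at about 44% in these data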;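 further: 0% = DMSO only wells and 100% = 100 µM nifuroxazide control wells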
PERK inhibitor – block of dimerizer-induced PERK translation repression, primary screen, PERK inhibitor project, CHO PERK-DD cells, SEAP luminescence, HTS | CHO PERK-DD fusion, SEAP luminescence translation reporter | actives 0.17% (n = 220,000) | inhibition, % at 5.6 µM | AID 1416, 2008;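 active means inhibition above the mean inhibition of all tested compounds plus 3 SD, set separately per screening campaign, cut at about 2.9% in these data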;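 further: PERK kinase domain activated by AP20187 dimerizer at 100 nM; 0% = DMSO with dimerizer and 100% = rapamycin at 8.4 µM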
STAT1 inh – STAT1 signaling inhibitors, primary screen, cell-based, HTS, luciferase reporter. NIH 3T3 STAT1-luciferase reporter, IFN-gamma, luminescence. inhibition, % at 5.5 µM. actives 0.35% (n = 200,000);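 active means inhibition above a set limit, the mean inhibition across all tested compounds plus 3 SD, cut at about 34% in these data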;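 further: 0% = IFN-gamma with DMSO and 100% = IFN-gamma with 300 µM nifuroxazide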
STAT3 act – IL-6 driven STAT3 reporter potentiators, primary screen, U3A cells, luciferase, luminescence, MLSCN library. IL-6 STAT3-luciferase reporter; 100% = signal with IL-6 EC80 alone. activation (% of control), % at 5.6 µM. actives 0.91% (n = 190,000);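 active means activation above the screen-wide mean of compound activation plus 3 SD, cut at about 130% in these data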;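 further: 0% = background luminescence of wells with medium and substrate only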
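system = STAT3-luciferase reporter U3A cells | reagent = IL-6 stimulus at 33 ng/mL final | timing = 1 h compound pre-exposure, 6 h IL-6 stimulation, 37 °C | measured by = luminescence | evaluation = % activation versus median of IL-6-stimulated wells | control set = IL-6-only wells as 100% reference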
The depositor's hits bear a star; nt = no result shown. This is a sample that favours compounds with a hit; in the whole collection about 1.4% have one here.

SMILES	Platelet DG rel	STAT3 blocker	PERK inhibitor	STAT1 inh	STAT3 act
COc1ccc(C(=O)Nc2ccccc2C(=O)NCc2cccnc2)cc1OC	5	nt	nt	nt	nt
COc1ccc(C(=O)Nc2ccccc2C(=O)N/N=C/c2ccncc2)cc1OC	64*	nt	0	nt	nt
CC1(C)CC(N2CCC(=O)NC2=S)CC(C)(C)N1	69*	nt	nt	nt	nt
Cn1c(=O)c(/C=C/c2ccccc2)nc2ccccc21	10	-52	-2	-38	146*
NC1=NC(=Nc2cccc(S(N)(=O)=O)c2)c2ccccc21	18	nt	4.0*	nt	nt
CCOc1ccc(C(=O)Nc2cccc(C(=O)O)c2)cc1Cl	6	93*	-1	71*	25
COc1ccc(CC(=O)Nc2ccc(C(=O)Nc3ccccc3C(=O)O)cc2)cc1OC	6	-6	1	-1	103
Cc1cnc(NC(=O)COc2ccccc2Cl)s1	27	92*	0	61*	26
Cc1cc(=O)oc2cc(O)c(N=Nc3ccccc3)cc12	20	nt	1	nt	nt
CCCc1cc(=O)[nH]c(SCC(=O)c2ccc3c(c2)NC(=O)CO3)n1	3	nt	1	nt	nt
CCOc1ccc(-c2nnc3n2N=C(c2ccc(OC)cc2)CS3)cc1	1	-5	-1	1	109
O=C(Cn1c(O)c(/C=C2\C=Nc3ccccc32)sc1=O)N1CCOCC1	2	-36	1	-6	134*
O=C(Nc1ccccc1)OCc1cc(-c2ccccc2Cl)on1	52*	19	1	-29	90
Cc1nc2nc(-c3ccccc3)cc(=O)n2[nH]1	10	3	3.0*	23	101
O=C(COc1ccc(Br)cc1CNCCCN1CCOCC1)Nc1ccccc1	3	9	0	2	94
C/C(=N\N1C(=O)c2ccccc2NC1c1ccccc1)c1ccccc1O (stereo not drawn)	3	32	0	-46	76
O=c1cc(CN2CCN(c3ccccc3O)CC2)nc2sccn12	72*	-2	0	14	99
C[C@@H]1NC(=O)c2cc([N+](=O)[O-])cc(I)c2OCC[C@@H](C(N)=O)NC(=O)[C@H](CCC(=O)O)NC1=O	nt	-7	0	-1	104
O=C/C(=C\Nc1ccc(S(=O)(=O)CCO)cc1)c1nc2cc(Cl)ccc2o1	-3	-6	1	-11	106
CCOc1ccc(NC(=O)c2ccccn2)cc1	31	98*	1	59*	16
NC(=S)N/N=C/c1ccc(/C=N/NC(N)=S)cc1	6	nt	3.5*	nt	nt
O=C(/C(N=Nc1cccc(C(F)(F)F)c1)=C(/O)c1cccs1)C(F)(F)F	24	nt	1	nt	nt
Cc1ccc(C(=O)N/N=C/c2ccc([N+](=O)[O-])s2)cc1	20	76*	0	80*	36
Cc1ccc(/C=N/Nc2ccc3ccccc3n2)o1	nt	90*	0	73*	30
CCN(CC)S(=O)(=O)c1cccc(NC(=O)COC(=O)C2CC3C=CC2C3)c1 (stereo not drawn)	-4	6	1	0	99
SMILES	Platelet DG rel	STAT3 blocker	PERK inhibitor	STAT1 inh	STAT3 act
COc1ccccc1CNC(=O)COC(=O)Cc1c[nH]c2ccccc12	5	nt	nt	nt	nt
COC(=O)c1ccc(NC(=O)CCN2CCCCC2)cc1	-4	32	0	6	78
Fc1ccc(Nc2nc(-c3cccnc3)cs2)cc1	2	-64	-1	-42	157*
CCNC(=O)[C@H]1O[C@@H](n2cnc3c(N)nc(NCCc4ccc(CCC(=O)O)cc4)nc32)[C@H](O)[C@@H]1O	109*	nt	nt	nt	nt
CCS(=O)(=O)Nc1ccc(C2=NN(C(=O)c3ccco3)C(c3cccc(F)c3)C2)cc1 (stereo not drawn)	4	17	2	63*	90
C=CCn1c(C)nnc1SCC(=O)N1CCN(S(=O)(=O)c2ccccc2)CC1	6	nt	0	nt	nt
CCc1n[n+](CC(=O)c2ccccc2)c(N)s1	nt	65*	1	59*	51
COc1ccc(-c2csc(N)n2)cc1	12	-5	0	-21	108
O=C(O)c1ccc(N=Nc2c(O)[nH]c3ccccc23)cc1	133*	nt	1	nt	nt
O=c1[nH]c2ccc(NC(=S)Nc3ccccc3Cl)cc2[nH]1	54*	-2	1	4	100
CCOC(=O)CC1(NC(=O)C2CCC(=O)N(Cc3ccccc3OC)C2)CCCCC1 (stereo not drawn)	-13	nt	nt	nt	nt
